Laboratory results as given in ChEMBL document CHEMBL1123085, “Mechanism of the differentiating action of 25-hydroxyvitamin D3 endoperoxides in human myeloid leukemia cells (HL-60)” (1985).
Values joined by “and” are separate entries in the source; they are usually repeats but may differ in a detail not shown here. Identical values can stand only once.

Tests used:
Type in all cases: functional
Mus musculus [1] = species on record: Mus musculus; test: In vitro bone-reabsorbing activity was examined in fetal mouse calvaria prelabeled with 45 Ca at 120 nM concentration, Ca release
Procedure, shortened: (§1)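 Paired half fetal mouse calvaria, split along the midsagittal suture, were precultured 24 h at 37 °C under 5% CO₂ in air in BGJ medium containing 1 mg/mL bovine serum albumin. Halves were then moved to fresh medium with or without derivative for 6 more days. Bones were digested overnight in HCl, and ⁴⁵Ca in the medium and bone was counted. ⁴⁵Ca release % = medium/(medium+bone)×100, reported as treated/control ratio. Student's t test.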

Mus musculus [2] = species on record: Mus musculus; test: In vitro bone-reabsorbing activity was examined in fetal mouse calvaria prelabeled with 45 Ca at 12 nM concentration, Ca release; procedure, shortened: as §1
Mus musculus [3] = species on record: Mus musculus; test: In vitro bone-resorbing activity was examined in fetal mouse calvaria prelabeled with 45Ca at 12 nM concentration; procedure, shortened: as §1
Mus musculus [4] = species on record: Mus musculus; test: In vitro bone-resorbing activity was examined in fetal mouse calvaria prelabeled with 45Ca at 120 nM concentration; procedure, shortened: as §1
Mus musculus [5] = species on record: Mus musculus; test: In vitro bone-resorbing activity was examined in fetal mouse calvaria prelabeled with 45Ca at 1.2 nM concentration; procedure, shortened: as §1
Mus musculus [6] = species on record: Mus musculus; test: In vitro bone-reabsorbing activity was examined in fetal mouse calvaria prelabeled with 45 Ca at 1.2 nM concentration, Ca release; procedure, shortened: as §1

| Structure (SMILES) | T/C (Mus musculus [1]) | T/C (Mus musculus [2]) | T/C (Mus musculus [3]) | T/C (Mus musculus [4]) | T/C (Mus musculus [5]) | T/C (Mus musculus [6]) |
| --- | --- | --- | --- | --- | --- | --- |
| C[C@H](CCCC(C)(C)O)C1CCC2/C(=C/C3OOCC4=C3C[C@@H](O)CC4)CCCC21C (stereo partly drawn) | 2.43 | 1.61 |  |  |  |  |
| C[C@H](CCCC(C)(C)O)C1CCC2/C(=C/c3occ4c3CC(O)CC4)CCCC21C (stereo partly drawn) |  |  | 1.63 | 2.64 | 1.05 and 0.98 |  |
| C=C1CC[C@H](O)C/C1=C/C=C1\CCC[C@]2(C)[C@@H]([C@H](C)CCCC(C)(C)O)CC[C@@H]12 [CALCIFEDIOL ANHYDROUS] | 1.74 | 1.33 |  |  |  | 1 |
